# Assay results: ChEMBL document CHEMBL1147066, “Structural basis of action for a human ether-a-go-go-related gene 1 potassium channel activator” (Proc Natl Acad Sci U S A, 2007); call rule not given here
# Key:
# [1] = target: T1, Voltage-gated inwardly rectifying potassium channel KCNH2 (Homo sapiens, UniProt Q12809); assay: Activation of human ERG1 expressed in CHO cells assessed as enhancement of current magnitude at 10 uM by two electrode voltage clamp technique; format: cell-based
# [2] = target: T1, Voltage-gated inwardly rectifying potassium channel KCNH2; assay: Activation of human ERG1 isoform 1 expressed in Xenopus laevis oocytes assessed as enhancement of current magnitude by two electrode voltage clamp technique; format: cell-based; settings: oocyte
# [3] = target: T1, Voltage-gated inwardly rectifying potassium channel KCNH2; assay: Activation of human ERG1 isoform 1 expressed in Xenopus laevis oocytes assessed as slowing of tail current deactivation by two electrode voltage clamp technique; format: cell-based; settings: oocyte
# How it was run: (§1)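 hERG1 (WT or point mutant) cRNA injected into Xenopus oocytes; two-electrode voltage clamp 1-5 days later. Bath: 96 mM NaCl, 2 mM KCl, 1 mM CaCl2, 2 mM MgCl2, 5 mM Hepes, pH 7.6. Holding potential -90 mV. Protocols repeated 10-15 min after adding compound to the bath, diluted from a 10 mM DMSO stock; one concentration per oocyte.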
# [4] = target: T2, Voltage-gated inwardly rectifying potassium channel KCNH2 (Homo sapiens, UniProt Q12809, L553A); assay: (§2) Activation of human ERG1 L553A mutant expressed in Xenopus laevis oocytes assessed as slowing of tail current deactivation at 3 uM by two electrode voltage clamp technique; format: cell-based; settings: oocyte; how it was run: as §1
# [5] = target: Voltage-gated inwardly rectifying potassium channel KCNH2 (Homo sapiens, UniProt Q12809, I662A); assay: Activation of human ERG1 I662A mutant expressed in Xenopus laevis oocytes assessed as shifting of voltage dependence of inactivation towards positive potentials at 3 uM by two electrode voltage clamp technique; format: cell-based; settings: oocyte; how it was run: as §1
# [6] = target: Voltage-gated inwardly rectifying potassium channel KCNH2 (Homo sapiens, UniProt Q12809, G628C/S631C); assay: Effect on human ERG1 G628C/S631C mutant expressed in Xenopus laevis oocytes at 3 uM by two electrode voltage clamp technique; format: cell-based; settings: oocyte
# [7] = target: Voltage-gated inwardly rectifying potassium channel KCNH2 (Homo sapiens, UniProt Q12809, L550A); assay: Activation of human ERG1 L550A mutant expressed in Xenopus laevis oocytes assessed as shifting of voltage dependence of inactivation towards positive potentials at 3 uM by two electrode voltage clamp technique; format: cell-based; settings: oocyte; how it was run: as §1
# [8] = target: T3, Voltage-gated inwardly rectifying potassium channel KCNH2 (Homo sapiens, UniProt Q12809, V659A); assay: (§3) Activation of human ERG1 V659A mutant expressed in Xenopus laevis oocytes assessed as slowing of tail current deactivation at 3 uM by two electrode voltage clamp technique; format: cell-based; settings: oocyte; how it was run: as §1
# [9] = target: T3, Voltage-gated inwardly rectifying potassium channel KCNH2; assay: as §3; format: cell-based; settings: oocyte; how it was run: as §1; remark: listed apart in the source
# [10] = target: T4, Voltage-gated inwardly rectifying potassium channel KCNH2 (Homo sapiens, UniProt Q12809, F557L); assay: (§4) Activation of human ERG1 F557L mutant expressed in Xenopus laevis oocytes assessed as slowing of tail current deactivation at 3 uM by two electrode voltage clamp technique; format: cell-based; settings: oocyte; how it was run: as §1
# [11] = target: T1, Voltage-gated inwardly rectifying potassium channel KCNH2; assay: Activation of human ERG1 isoform 1 expressed in Xenopus laevis oocytes assessed as shifting of voltage dependence of inactivation towards positive potentials at 10 uM by two electrode voltage clamp technique; format: cell-based; settings: oocyte; how it was run: as §1
# [12] = target: T1, Voltage-gated inwardly rectifying potassium channel KCNH2; assay: Activation of human ERG1 isoform 1 expressed in Xenopus laevis oocytes assessed as increase in peak tail current magnitude by two electrode voltage clamp technique; format: cell-based, Oocyte
# [13] = target: T4, Voltage-gated inwardly rectifying potassium channel KCNH2; assay: Activation of human ERG1 F557L mutant expressed in Xenopus laevis oocytes assessed as shifting of voltage dependence of inactivation towards positive potentials at 30 uM by two electrode voltage clamp technique; format: cell-based; settings: oocyte; how it was run: as §1
# [14] = target: T5, Voltage-gated inwardly rectifying potassium channel KCNH2 (Homo sapiens, UniProt Q12809, L666A); assay: Inhibition of human ERG1 L666A mutant expressed in Xenopus laevis oocytes assessed as decrease in current amplitude by two electrode voltage clamp technique; format: cell-based; settings: oocyte; how it was run: as §1
# [15] = target: T1, Voltage-gated inwardly rectifying potassium channel KCNH2; assay: Activation of human ERG1 isoform 1 expressed in Xenopus laevis oocytes assessed as shifting of voltage dependence of inactivation towards positive potentials at 30 uM by two electrode voltage clamp technique; format: cell-based; settings: oocyte; how it was run: as §1
# [16] = target: T5, Voltage-gated inwardly rectifying potassium channel KCNH2; assay: Activation of human ERG1 L666A mutant expressed in Xenopus laevis oocytes assessed as shifting of voltage dependence of inactivation towards positive potentials at 30 uM by two electrode voltage clamp technique; format: cell-based; settings: oocyte; how it was run: as §1
# [17] = target: T5, Voltage-gated inwardly rectifying potassium channel KCNH2; assay: Activation of human ERG1 L666A mutant expressed in Xenopus laevis oocytes assessed as shifting of voltage dependence of inactivation towards positive potentials at 3 uM by two electrode voltage clamp technique; format: cell-based; settings: oocyte; how it was run: as §1
# [18] = target: Voltage-gated inwardly rectifying potassium channel KCNH2 (Homo sapiens, UniProt Q12809, V549A); assay: Activation of human ERG1 V549A mutant expressed in Xenopus laevis oocytes assessed as shifting of voltage dependence of inactivation towards positive potentials at 3 uM by two electrode voltage clamp technique; format: cell-based; settings: oocyte; how it was run: as §1
# [19] = target: T2, Voltage-gated inwardly rectifying potassium channel KCNH2; assay: as §2; format: cell-based; settings: oocyte; how it was run: as §1; remark: listed apart in the source
# [20] = target: Voltage-gated inwardly rectifying potassium channel KCNH2 (Homo sapiens, UniProt Q12809, Y652A); assay: Activation of human ERG1 Y652A mutant expressed in Xenopus laevis oocytes assessed as slowing of tail current deactivation at 3 uM by two electrode voltage clamp technique; format: cell-based; settings: oocyte; how it was run: as §1
# [21] = target: T4, Voltage-gated inwardly rectifying potassium channel KCNH2; assay: as §4; format: cell-based; settings: oocyte; how it was run: as §1; remark: listed apart in the source
# [22] = target: T1, Voltage-gated inwardly rectifying potassium channel KCNH2; assay: Activation of human ERG1 isoform 1 expressed in Xenopus laevis oocytes assessed as shifting of voltage dependence of inactivation towards positive potentials at 3 uM by two electrode voltage clamp technique; format: cell-based; settings: oocyte; how it was run: as §1
# [23] = target: T1, Voltage-gated inwardly rectifying potassium channel KCNH2; assay: Binding affinity to human ERG1 expressed in Xenopus laevis oocytes assessed as half-saturation concentration; format: cell-based, Oocyte; settings: read-out: Activity
# [24] = target: T6, Voltage-gated inwardly rectifying potassium channel KCNH2 (Homo sapiens, UniProt Q12809, N658A); assay: (§5) Activation of human ERG1 N658A mutant expressed in Xenopus laevis oocytes assessed as slowing of tail current deactivation at 3 uM by two electrode voltage clamp technique; format: cell-based; settings: oocyte; how it was run: as §1
# [25] = target: T1, Voltage-gated inwardly rectifying potassium channel KCNH2; assay: Activation of human ERG1 isoform 1 expressed in Xenopus laevis oocytes assessed as shifting of voltage dependence of inactivation towards positive potentials at 1 uM by two electrode voltage clamp technique; format: cell-based; settings: oocyte; how it was run: as §1
# [26] = target: T6, Voltage-gated inwardly rectifying potassium channel KCNH2; assay: as §5; format: cell-based; settings: oocyte; how it was run: as §1; remark: listed apart in the source
# [27] = target: Voltage-gated inwardly rectifying potassium channel KCNH2 (Homo sapiens, UniProt Q12809, Y667A); assay: Activation of human ERG1 Y667A mutant expressed in Xenopus laevis oocytes assessed as shifting of voltage dependence of inactivation towards positive potentials at 3 uM by two electrode voltage clamp technique; format: cell-based; settings: oocyte; how it was run: as §1
# [28] = target: T1, Voltage-gated inwardly rectifying potassium channel KCNH2; assay: Activation of human ERG1 isoform 1 expressed in Xenopus laevis oocytes assessed as shifting of voltage dependence of inactivation towards positive potentials by two electrode voltage clamp technique; format: cell-based, Oocyte; how it was run: as §1
structure (smiles),measurement,setting,value
COc1ccc2nccc(C(=O)CC[C@@H]3CCN(CC#Cc4cc(F)cc(F)c4F)C[C@@H]3C(=O)O)c2c1,Activity,[1],15%
same,Activity,[2],Active
same,Activity,[3],Active
same,Activity,[4],Not Active
same,Activity,[5],Active
same,Activity,[6],Not Active
same,Activity,[7],Active
same,Activity,[8],Not Active
same,Activity,[9],Not Active
same,Activity,[10],Not Active
same,Activity,[11],28 mV
same,EC50,[12],15 µM
same,Activity,[13],< 10 mV
same,Activity,[14],Active
same,Activity,[15],36.9 mV
same,Activity,[16],< 10 mV
same,Activity,[17],Active
same,Activity,[18],Active
same,Activity,[19],Not Active
same,Activity,[20],Active
same,Activity,[21],Not Active
same,Activity,[22],17.2 mV
same,Kd,[23],9.4 µM
same,Activity,[24],Not Active
same,Activity,[25],10.2 mV
same,Activity,[26],Not Active
same,Activity,[27],Active
same,EC50,[28],8 µM
